Test [1] concerns the target Transporter (Rattus norvegicus) (UniProt Q63380). Nature of the test: Inhibition of NET-mediated norepinephrine uptake in rat synaptosomes. Type of test: subcellular. As to conditions: Brain. In short, it runs like this: (§1)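 Synaptosomes prepared from rat brain homogenate. Each compound was run in both the release assay and the uptake-inhibition assay to classify it as a releasing substrate or an uptake inhibitor. Dose-response curves were then completed only for the assigned activity. Values are means ± SD from N = 3 experiments, each performed in triplicate.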

For test [2], the target named is 5-hydroxytryptamine receptor 2A (Homo sapiens) (UniProt P28223). Nature of the test: Agonist activity at human 5HT2A expressed in HEK293 cells at 10 uM by calcium mobilization assay. Type of test: functional, cell-based. A general note: Calcium assays in cells follow changes in intracellular calcium, usually with a dye or a luminescent sensor.
Test [3] concerns the target T1, 5-hydroxytryptamine receptor 1A (Homo sapiens) (UniProt P08908).
T1 sequence (whole entry): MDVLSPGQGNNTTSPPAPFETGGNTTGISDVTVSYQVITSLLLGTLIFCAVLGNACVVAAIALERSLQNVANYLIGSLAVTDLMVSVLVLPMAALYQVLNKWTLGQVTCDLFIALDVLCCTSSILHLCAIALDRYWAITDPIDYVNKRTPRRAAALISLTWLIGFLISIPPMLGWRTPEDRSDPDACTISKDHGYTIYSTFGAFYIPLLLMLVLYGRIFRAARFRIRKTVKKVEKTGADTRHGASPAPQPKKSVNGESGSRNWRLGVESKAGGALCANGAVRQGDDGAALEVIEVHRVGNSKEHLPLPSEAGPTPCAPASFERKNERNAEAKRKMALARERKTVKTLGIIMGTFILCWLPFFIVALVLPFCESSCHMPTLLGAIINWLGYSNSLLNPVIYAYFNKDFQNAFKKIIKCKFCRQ
Nature of the test: Agonist activity at human 5HT1A expressed in CHO cells coexpressing Galpha16 at 10 uM by calcium mobilization assay. The test is classed as functional, cell-based.

Test [4] concerns the target 5-hydroxytryptamine receptor 2B (Homo sapiens) (UniProt P41595). Nature of the test: Agonist activity at human 5HT2B expressed in HEK293 cells at 10 uM by calcium mobilization assay. Type of test: functional, cell-based.
Test [5] concerns the target T2, Sodium-dependent dopamine transporter (Rattus norvegicus, UniProt P23977). Nature of the test: Inhibition of DAT-mediated dopamine uptake in rat synaptosomes. Type of test: subcellular, Brain. In short, it runs like this: as §1
For test [6], the target named is 5-hydroxytryptamine receptor 2B (Homo sapiens) (UniProt P41595). Nature of the test: Agonist activity at human 5HT2C expressed in HEK293 cells at 10 uM by calcium mobilization assay. Type of test: functional, cell-based.
For test [7], the target named is Transporter (Rattus norvegicus) (UniProt Q63380). Nature of the test: Induction of NET-mediated norepinephrine release in rat synaptosomes. Type of test: subcellular. The note with it: Brain. In short, it runs like this: as §1
The target of test [8] is 5-hydroxytryptamine receptor 2A (Homo sapiens) (UniProt P28223). Nature of the test: Agonist activity at human 5HT2A expressed in CHOK1 cells at 10 uM after 3 hrs by beta-arrestin recruitment assay. The test is classed as cell-based. As to conditions: CHO-K1. For orientation: Arrestin recruitment assays detect the binding of arrestin to an activated receptor.
Test [9] concerns the target T3, Sodium-dependent serotonin transporter (Rattus norvegicus, UniProt P31652). Nature of the test: Inhibition of SERT-mediated serotonin uptake in rat synaptosomes. The test is classed as subcellular, Brain. The method in brief:
as §1

Test [10] deals with T3, Sodium-dependent serotonin transporter. Nature of the test: Induction of SERT-mediated serotonin release in rat synaptosomes. The test is classed as subcellular, Brain. The method in brief:
as §1

The target of test [11] is T2, Sodium-dependent dopamine transporter. Nature of the test: Induction of DAT-mediated dopamine release in rat synaptosomes. Type of test: subcellular, Brain. The method in brief:
as §1

The target of test [12] is Sodium-dependent dopamine transporter (Homo sapiens, UniProt Q01959). Nature of the test: Inhibition of DAT (unknown origin)-mediated dopamine reuptake.
The target of test [13] is Sodium-dependent serotonin transporter (Homo sapiens, UniProt P31645). Nature of the test: Induction of SERT (unknown origin)-mediated serotonin release.

As usually defined, the IC50 is the concentration at which inhibition is half-maximal. In general, EC50 refers to the concentration that produces a half-maximal response. What is called Ki is the dissociation constant of the complex between target and ligand, obtained from inhibition or displacement. Read a high Ki as weaker binding.

Calls of active or inactive are those of the source. The calls are words filed in the database; no cut-off is given here. Bounds are passed on as bounds.

5-hydroxytryptamine receptor 2A (Homo sapiens), sequence (P28223 whole entry): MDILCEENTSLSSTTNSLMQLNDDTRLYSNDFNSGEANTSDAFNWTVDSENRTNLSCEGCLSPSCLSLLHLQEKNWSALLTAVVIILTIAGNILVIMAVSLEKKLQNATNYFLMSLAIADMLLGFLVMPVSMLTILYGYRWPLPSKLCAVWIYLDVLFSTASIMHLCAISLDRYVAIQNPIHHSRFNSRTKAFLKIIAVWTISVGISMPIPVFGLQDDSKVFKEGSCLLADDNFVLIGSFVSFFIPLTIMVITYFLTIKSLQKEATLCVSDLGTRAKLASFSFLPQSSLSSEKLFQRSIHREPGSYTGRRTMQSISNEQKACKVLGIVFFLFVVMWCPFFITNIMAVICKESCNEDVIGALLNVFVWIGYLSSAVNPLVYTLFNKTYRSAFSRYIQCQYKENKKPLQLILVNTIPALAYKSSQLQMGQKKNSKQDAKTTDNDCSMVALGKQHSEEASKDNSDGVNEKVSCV
5-hydroxytryptamine receptor 2B (Homo sapiens), sequence (P41595 whole entry): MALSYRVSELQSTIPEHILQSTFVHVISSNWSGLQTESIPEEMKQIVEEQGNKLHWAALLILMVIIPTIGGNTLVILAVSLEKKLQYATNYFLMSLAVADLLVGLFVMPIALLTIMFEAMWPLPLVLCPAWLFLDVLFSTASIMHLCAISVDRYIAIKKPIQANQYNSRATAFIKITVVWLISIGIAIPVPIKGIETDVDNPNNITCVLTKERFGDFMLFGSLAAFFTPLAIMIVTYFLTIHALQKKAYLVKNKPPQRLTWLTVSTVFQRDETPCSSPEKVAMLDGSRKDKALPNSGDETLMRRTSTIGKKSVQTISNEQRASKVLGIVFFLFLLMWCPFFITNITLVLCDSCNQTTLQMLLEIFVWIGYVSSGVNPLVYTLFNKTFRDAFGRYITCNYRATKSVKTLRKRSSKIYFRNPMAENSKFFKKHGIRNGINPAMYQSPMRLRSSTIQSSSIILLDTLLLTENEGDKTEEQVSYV
Transporter (Rattus norvegicus), sequence (Q63380 as listed by the source): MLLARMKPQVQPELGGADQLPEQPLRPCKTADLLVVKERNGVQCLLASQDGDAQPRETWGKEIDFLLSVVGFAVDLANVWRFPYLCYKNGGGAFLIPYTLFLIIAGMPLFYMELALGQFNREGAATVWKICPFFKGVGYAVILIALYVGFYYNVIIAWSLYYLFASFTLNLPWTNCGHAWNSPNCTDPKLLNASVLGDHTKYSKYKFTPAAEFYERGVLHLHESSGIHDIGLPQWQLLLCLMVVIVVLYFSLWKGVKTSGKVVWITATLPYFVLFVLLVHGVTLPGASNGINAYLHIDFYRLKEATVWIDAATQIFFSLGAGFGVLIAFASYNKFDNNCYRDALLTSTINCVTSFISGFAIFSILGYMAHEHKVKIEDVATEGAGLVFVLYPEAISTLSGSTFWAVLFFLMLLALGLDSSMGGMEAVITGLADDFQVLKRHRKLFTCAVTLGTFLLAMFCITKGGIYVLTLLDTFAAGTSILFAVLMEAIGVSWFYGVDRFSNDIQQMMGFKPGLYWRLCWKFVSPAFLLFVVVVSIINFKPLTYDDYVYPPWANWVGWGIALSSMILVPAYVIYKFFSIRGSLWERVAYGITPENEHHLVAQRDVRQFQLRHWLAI
T2 sequence (P23977 whole entry): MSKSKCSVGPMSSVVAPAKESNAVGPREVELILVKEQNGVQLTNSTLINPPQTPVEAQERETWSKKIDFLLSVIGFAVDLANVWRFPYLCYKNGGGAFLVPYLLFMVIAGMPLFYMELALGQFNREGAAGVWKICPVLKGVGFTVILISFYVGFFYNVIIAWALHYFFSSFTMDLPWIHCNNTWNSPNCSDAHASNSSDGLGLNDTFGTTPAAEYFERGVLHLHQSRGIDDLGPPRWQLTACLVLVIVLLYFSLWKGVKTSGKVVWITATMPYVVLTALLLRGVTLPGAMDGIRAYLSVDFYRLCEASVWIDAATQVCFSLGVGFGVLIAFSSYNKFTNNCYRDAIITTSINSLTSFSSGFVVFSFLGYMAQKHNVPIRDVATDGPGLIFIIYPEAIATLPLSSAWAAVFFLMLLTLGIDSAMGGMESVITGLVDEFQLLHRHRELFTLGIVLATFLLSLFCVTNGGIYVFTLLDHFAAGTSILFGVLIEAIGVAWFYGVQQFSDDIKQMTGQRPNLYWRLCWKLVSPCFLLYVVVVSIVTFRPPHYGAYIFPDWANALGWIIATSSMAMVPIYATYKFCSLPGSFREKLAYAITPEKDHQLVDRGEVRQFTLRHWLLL
T3 sequence (P31652 whole entry): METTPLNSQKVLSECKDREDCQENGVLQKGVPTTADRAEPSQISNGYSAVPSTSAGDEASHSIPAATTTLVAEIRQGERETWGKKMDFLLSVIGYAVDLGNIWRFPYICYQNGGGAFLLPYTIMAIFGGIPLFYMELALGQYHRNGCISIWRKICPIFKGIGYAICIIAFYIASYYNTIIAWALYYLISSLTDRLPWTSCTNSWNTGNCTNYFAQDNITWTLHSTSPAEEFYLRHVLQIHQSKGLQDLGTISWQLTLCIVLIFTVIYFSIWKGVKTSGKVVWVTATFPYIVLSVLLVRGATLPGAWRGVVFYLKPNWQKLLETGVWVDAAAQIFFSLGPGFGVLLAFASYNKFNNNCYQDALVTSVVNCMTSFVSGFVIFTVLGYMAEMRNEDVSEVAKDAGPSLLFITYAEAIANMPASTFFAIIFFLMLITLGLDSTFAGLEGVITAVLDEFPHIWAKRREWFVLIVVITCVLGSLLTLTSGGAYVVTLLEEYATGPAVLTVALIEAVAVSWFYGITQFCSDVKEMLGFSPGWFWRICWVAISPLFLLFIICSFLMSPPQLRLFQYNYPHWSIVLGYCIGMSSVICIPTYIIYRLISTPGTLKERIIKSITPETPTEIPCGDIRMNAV
Sodium-dependent serotonin transporter (Homo sapiens, UniProt P31645), sequence (P31645 whole entry): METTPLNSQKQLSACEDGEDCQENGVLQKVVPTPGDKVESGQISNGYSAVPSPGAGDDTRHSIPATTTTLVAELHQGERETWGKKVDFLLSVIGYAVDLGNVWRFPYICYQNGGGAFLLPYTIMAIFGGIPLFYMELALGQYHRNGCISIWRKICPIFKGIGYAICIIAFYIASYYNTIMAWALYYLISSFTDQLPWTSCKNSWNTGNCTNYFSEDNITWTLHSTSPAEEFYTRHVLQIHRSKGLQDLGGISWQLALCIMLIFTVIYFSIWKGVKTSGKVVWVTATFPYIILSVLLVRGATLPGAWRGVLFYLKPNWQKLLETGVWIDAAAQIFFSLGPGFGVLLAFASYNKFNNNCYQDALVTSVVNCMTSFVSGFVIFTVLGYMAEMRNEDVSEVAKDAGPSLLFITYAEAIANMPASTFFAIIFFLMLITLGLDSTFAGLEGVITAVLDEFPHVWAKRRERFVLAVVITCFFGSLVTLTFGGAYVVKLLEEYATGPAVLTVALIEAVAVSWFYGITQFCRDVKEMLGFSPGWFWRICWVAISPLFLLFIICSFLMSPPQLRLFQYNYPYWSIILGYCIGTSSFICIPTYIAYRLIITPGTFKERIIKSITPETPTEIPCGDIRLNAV
Sodium-dependent dopamine transporter (Homo sapiens, UniProt Q01959), sequence (Q01959 whole entry): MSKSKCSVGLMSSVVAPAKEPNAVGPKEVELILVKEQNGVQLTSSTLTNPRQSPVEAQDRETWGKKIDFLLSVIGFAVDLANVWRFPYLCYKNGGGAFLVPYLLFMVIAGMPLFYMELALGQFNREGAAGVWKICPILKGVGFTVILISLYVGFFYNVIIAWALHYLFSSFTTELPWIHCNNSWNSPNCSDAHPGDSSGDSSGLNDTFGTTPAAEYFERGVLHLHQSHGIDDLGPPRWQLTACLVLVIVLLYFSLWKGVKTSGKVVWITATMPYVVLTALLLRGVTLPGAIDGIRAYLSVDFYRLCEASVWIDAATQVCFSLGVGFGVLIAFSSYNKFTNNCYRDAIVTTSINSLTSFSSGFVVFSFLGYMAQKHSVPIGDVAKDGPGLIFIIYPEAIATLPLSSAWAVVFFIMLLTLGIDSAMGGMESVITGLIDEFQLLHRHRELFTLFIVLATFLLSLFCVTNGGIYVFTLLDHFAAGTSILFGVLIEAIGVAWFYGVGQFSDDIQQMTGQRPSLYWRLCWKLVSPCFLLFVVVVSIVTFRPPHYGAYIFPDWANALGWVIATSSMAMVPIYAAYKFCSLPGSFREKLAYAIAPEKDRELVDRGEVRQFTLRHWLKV

As for `CCCC(N)Cc1ccccc1` (stereo not drawn), the inhibition result in test [1] was “Active”. Further, the result in test [2], in test [3], in test [4], in test [6] and in [8] was inactive. Further, the IC50 is 2.6 µM in [5] and greater than 10 µM in test [9]. The result in [7] was Active.
Turning to `Cc1ccc(C(=O)C(C)NC2CC2)cc1` (stereo not drawn), the inhibition result in test [1] was “Active”. Besides, the result in test [2], in [3], in test [4], in test [6] and in [8] was inactive. Besides, the IC50 in test [5] stood at 1.1 µM. Moreover, a half-maximal response in test [10] (EC50) required 0.667 µM. Further, in test [7], the outcome was Active.
Consider `CCC(NC)C(=O)c1ccccc1` (stereo not drawn), for which, in test [1], the inhibition result was “Active”. The result in [2], in test [3], in test [4], in [6] and in test [8] was inactive. In test [11], the EC50 worked out at 0.411 µM. In test [7], the result was Active. Moreover, the IC50 in test [9] is greater than 10 µM.
On to `CC(NC1CC1)C(=O)c1ccc(Cl)c(Cl)c1` (stereo not drawn), for which the inhibition entry in test [1] was “Active”. Also, the result in [2], in [3], in [4], in test [6] and in test [8] was inactive. Moreover, it took 0.425 µM to reach half-maximal inhibition in test [5] (IC50). For the same compound, the midpoint of the response in test [10], the EC50, lay at 0.356 µM. Besides, in test [7], the outcome was Active.
On to `Cc1cccc(C(=O)C(C)NC2CC2)c1` (stereo not drawn), for which the inhibition result in test [1] is “Active”. The result in test [2], in test [3], in test [4], in test [6] and in [8] was inactive. Besides, it took 1.1 µM to reach half-maximal inhibition in test [5] (IC50). A half-maximal effect in [10] (EC50) was put at 1.07 µM. Moreover, the result in test [7] was Active.
Take `CC(N)Cc1cccc(Cl)c1` (stereo not drawn): the inhibition entry in test [1] is “Active”. For the same compound, the result in [2], in test [3], in test [4], in test [6] and in test [8] was inactive. Also, the outcome in [7] was Active.
For `CNC(C)C(=O)c1cccc(Cl)c1` (stereo not drawn), the inhibition result in test [1] was “Active”. For the same compound, the outcome in test [2], in test [3], in test [4], in test [6] and in test [8] was inactive. Further, the EC50 in test [10] amounted to 0.41 µM; in test [11], 0.0468 µM. Further, in [7], the result was Active.
`CCNC(C)C(=O)c1ccccc1` (stereo not drawn) returned a Ki in test [12] of 1.01 µM. Moreover, the EC50 in test [13] was determined as 2.12 µM.
For `Cc1ccc(C(=O)C(C)NC2CC2)cc1Cl` (stereo not drawn), in test [1], the inhibition result was “Active”. Moreover, the outcome in test [2], in test [3], in test [4], in [6] and in test [8] was inactive. Besides, the IC50 in test [5] was 0.592 µM. A half-maximal response in test [10] (EC50) required 0.181 µM. For the same compound, in test [7], the result was Active.
As for `CC(NC1CC1)C(=O)c1cccc(Br)c1` (stereo not drawn), the inhibition result in test [1] was “Active”. In addition, the result in test [2], in test [3], in [4], in test [6] and in test [8] was inactive. In test [5], this compound gave an IC50 of 0.386 µM. This compound also had an EC50 in test [10] of 0.621 µM. In addition, the outcome in [7] was Active.
Regarding `CCNC(C)C(=O)c1cccc(Cl)c1` (stereo not drawn), the inhibition entry in test [1] is “Active”. Further, the outcome in [2], in [3], in test [4], in test [6] and in test [8] was inactive. For the same compound, the results for the IC50 in test [5] and in test [9] were 5.92 µM and greater than 10 µM, respectively. Further, the result in [7] was Active.
`CC(NC1CC1)C(=O)c1ccc(Cl)cc1` (stereo not drawn): the inhibition result in [1] was “Active”. In addition, the result in [2], in test [3], in test [4], in test [6] and in test [8] was inactive. The same compound came in with an IC50 in [5] of 2.01 µM. For the same compound, a half-maximal response in test [10] (EC50) required 1.63 µM. Further, the outcome in test [7] was Active.
For the compound `COc1cccc(C(=O)C(C)NC2CC2)c1` (stereo not drawn), in test [1], the inhibition result was “Active”. Moreover, the outcome in [2], in test [3], in [4], in test [6] and in test [8] was inactive. Further, inhibition in test [5] was half-maximal at 2.37 µM (IC50). This compound gave an EC50 in test [10] of 1.01 µM. Besides, the outcome in test [7] was Active.
For the compound `CC(NC1CC1)C(=O)c1cccc(Cl)c1` (stereo not drawn), the inhibition result in [1] is “Active”. In addition, the outcome in test [2], in test [3], in test [4], in test [6] and in test [8] was inactive. In [5], this compound came in with a half-inhibitory concentration (IC50) of 0.533 µM. The compound further showed an EC50 in test [10] of 1.33 µM. The result in [7] was Active.
With `C[C@H](NC1CC1)C(=O)c1cccc(Cl)c1`, in test [1], the inhibition result is “Active”. In addition, the result in test [2], in test [3], in test [4], in [6] and in [8] was inactive. In test [5], this compound registered an IC50 of 0.294 µM. Besides, in test [10], the EC50 is 0.562 µM. The result in [7] was Active.
`CCCNC(C)C(=O)c1cccc(Cl)c1` (stereo not drawn): in test [1], the inhibition entry is “Active”. Further, the result in test [2], in test [3], in test [4], in test [6] and in test [8] was inactive. Moreover, the IC50 in test [5] was 0.793 µM; in test [9], greater than 10 µM. Moreover, in [7], the outcome was Active.
With `CCC(Cc1ccccc1)NC` (stereo not drawn), the inhibition entry in test [1] is “Active”. For the same compound, the outcome in test [2], in test [3], in test [4], in test [6] and in test [8] was inactive. In addition, the EC50 turned out to be 4.7 µM in test [10] and 0.225 µM in test [11]. For the same compound, the outcome in test [7] was Active.
With `C[C@@H](NC1CC1)C(=O)c1cccc(Cl)c1`, in test [1], the inhibition result was “Active”. Further, the result in test [2], in test [3], in test [4], in test [6] and in test [8] was inactive. The IC50 in [5] stood at 0.369 µM. This compound displayed an EC50 in test [10] of 0.733 µM. The result in test [7] was Active.

The record behind these values is ChEMBL document CHEMBL3297719, “Hybrid dopamine uptake blocker-serotonin releaser ligands: a new twist on transporter-focused therapeutics” (ACS Med Chem Lett, 2014).
